Experimental data as given in ChEMBL document CHEMBL3112447, “Discovery of 1-methyl-1H-imidazole derivatives as potent Jak2 inhibitors” (J Med Chem, 2014).
The source made the active and inactive calls. The rule behind the calls is not given here.

Tests used:
[1] = Antitumor activity against human UKE1 cells xenografted in SCID mouse assessed as tumor growth inhibition at 3 mg/kg, po bid administered for 14 days measured on day 28; assay type: functional; conditions: read-out: TGI
Method in brief: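 UKE-1 cells mixed with matrigel implanted subcutaneously in female SCID mice. On day 15, mice randomized at a mean tumor volume of about 150 mm³. Oral gavage twice daily at 3 or 10 mg/kg, or vehicle, for 14 days. Tumor volume and body weight tracked through the dosing phase.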

Mus musculus [2] = experiment: In vivo inhibition of Jak2 in po dose3d mouse transfected with mouse BA/F3 cells expressing TEL-Jak2 assessed as inhibition of STAT5 phosphorylation after 6 to 12 hrs by Western blotting analysis; assay type: functional, organism-based; conditions: BaF3
Method in brief: (§1)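 Mice bearing BaF3 TEL-JAK2 cells given a single oral dose of 3, 5 or 10 mg/kg and sacrificed at various times after dosing. Spleen lysates probed for phospho-STAT5 and total STAT5 by Western blot, and pSTAT5 inhibition assessed.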

Mus musculus [3] = experiment: In vivo inhibition of Jak2 in mouse transfected with mouse BA/F3 cells expressing TEL-Jak2 assessed as inhibition of STAT5 phosphorylation at 3 to 10 mg/kg, po by Western blotting analysis; assay type: functional, organism-based; conditions: BaF3, TDE = time-dependent effect; method in brief: as §1
Mus musculus [4] = experiment: In vivo inhibition of Jak2 in mouse transfected with mouse BA/F3 cells expressing TEL-Jak2 assessed as inhibition of STAT5 phosphorylation at 3 mg/kg, po after 8 hrs by Western blotting analysis; assay type: functional; conditions: BaF3, 8 h; method in brief: as §1
Mus musculus [5] = experiment: In vivo inhibition of Jak2 in mouse transfected with mouse BA/F3 cells expressing TEL-Jak2 assessed as inhibition of STAT5 phosphorylation at 3 mg/kg, po after 6 hrs by Western blotting analysis; assay type: functional; conditions: BaF3, 6 h; method in brief: as §1
Mus musculus [6] = experiment: In vivo inhibition of Jak2 in mouse transfected with mouse BA/F3 cells expressing TEL-Jak2 assessed as inhibition of STAT5 phosphorylation at 10 mg/kg, po after 6 hrs by Western blotting analysis; assay type: functional, organism-based; design: dose 10 mg/kg; conditions: BaF3; method in brief: as §1
[7] = Cytotoxicity against human SET2 cells expressing Jak2 V617F mutant after 72 hrs by MTS assay; assay type: functional; conditions: SET-2, 72 h
[8] = biological target: Non-receptor tyrosine-protein kinase TYK2 (Mus musculus) (UniProt Q9R117); experiment: (§2) Inhibition of Tyk2 in mouse BA/F3 cells expressing TEL-Tyk2 assessed as inhibition of STAT5 phosphorylation by Western blotting analysis; assay type: cell-based; conditions: BaF3
Sequence of Non-receptor tyrosine-protein kinase TYK2 (Mus musculus) (Q9R117 whole entry): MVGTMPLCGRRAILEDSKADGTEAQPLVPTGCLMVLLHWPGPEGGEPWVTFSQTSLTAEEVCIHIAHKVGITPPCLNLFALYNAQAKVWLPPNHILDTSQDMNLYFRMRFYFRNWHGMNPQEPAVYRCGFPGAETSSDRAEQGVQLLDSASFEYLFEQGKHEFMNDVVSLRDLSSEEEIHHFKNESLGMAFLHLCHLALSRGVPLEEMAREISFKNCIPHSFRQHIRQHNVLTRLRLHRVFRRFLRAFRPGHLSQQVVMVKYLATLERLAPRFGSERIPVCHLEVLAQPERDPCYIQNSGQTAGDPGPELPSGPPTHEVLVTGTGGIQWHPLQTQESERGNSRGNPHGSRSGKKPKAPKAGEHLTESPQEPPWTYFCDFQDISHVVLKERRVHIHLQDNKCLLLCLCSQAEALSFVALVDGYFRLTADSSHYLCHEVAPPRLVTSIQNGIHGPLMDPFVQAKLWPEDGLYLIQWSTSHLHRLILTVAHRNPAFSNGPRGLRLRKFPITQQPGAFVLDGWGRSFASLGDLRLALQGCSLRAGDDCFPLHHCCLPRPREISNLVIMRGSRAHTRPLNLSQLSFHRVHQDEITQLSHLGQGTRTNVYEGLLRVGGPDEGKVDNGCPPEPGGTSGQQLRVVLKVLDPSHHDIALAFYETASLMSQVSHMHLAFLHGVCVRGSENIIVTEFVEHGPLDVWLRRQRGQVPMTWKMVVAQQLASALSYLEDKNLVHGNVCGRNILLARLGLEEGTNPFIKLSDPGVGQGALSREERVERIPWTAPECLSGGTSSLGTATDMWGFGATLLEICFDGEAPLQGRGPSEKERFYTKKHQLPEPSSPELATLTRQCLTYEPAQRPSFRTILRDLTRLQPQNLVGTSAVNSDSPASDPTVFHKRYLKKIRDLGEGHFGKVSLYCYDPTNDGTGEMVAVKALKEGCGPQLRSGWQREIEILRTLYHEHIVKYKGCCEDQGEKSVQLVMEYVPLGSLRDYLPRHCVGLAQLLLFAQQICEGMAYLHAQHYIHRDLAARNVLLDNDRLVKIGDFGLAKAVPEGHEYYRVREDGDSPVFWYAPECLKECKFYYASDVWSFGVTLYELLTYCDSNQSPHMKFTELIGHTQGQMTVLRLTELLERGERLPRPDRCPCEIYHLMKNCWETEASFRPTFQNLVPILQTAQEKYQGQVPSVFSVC

[9] = biological target: Non-receptor tyrosine-protein kinase TYK2 (Mus musculus, UniProt Q9R117); experiment: as §2; assay type: cell-based; conditions: baf3
Sequence of Non-receptor tyrosine-protein kinase TYK2 (Q9R117 whole entry, looked up): as the sequence (Q9R117 whole entry) above

[10] = biological target: Tyrosine-protein kinase JAK3 (Mus musculus) (UniProt Q62137); experiment: (§3) Inhibition of Jak3 in mouse BA/F3 cells expressing TEL-Jak3 assessed as inhibition of STAT5 phosphorylation by Western blotting analysis; assay type: cell-based; conditions: BaF3
Sequence of Tyrosine-protein kinase JAK3 (Mus musculus) (Q62137 whole entry): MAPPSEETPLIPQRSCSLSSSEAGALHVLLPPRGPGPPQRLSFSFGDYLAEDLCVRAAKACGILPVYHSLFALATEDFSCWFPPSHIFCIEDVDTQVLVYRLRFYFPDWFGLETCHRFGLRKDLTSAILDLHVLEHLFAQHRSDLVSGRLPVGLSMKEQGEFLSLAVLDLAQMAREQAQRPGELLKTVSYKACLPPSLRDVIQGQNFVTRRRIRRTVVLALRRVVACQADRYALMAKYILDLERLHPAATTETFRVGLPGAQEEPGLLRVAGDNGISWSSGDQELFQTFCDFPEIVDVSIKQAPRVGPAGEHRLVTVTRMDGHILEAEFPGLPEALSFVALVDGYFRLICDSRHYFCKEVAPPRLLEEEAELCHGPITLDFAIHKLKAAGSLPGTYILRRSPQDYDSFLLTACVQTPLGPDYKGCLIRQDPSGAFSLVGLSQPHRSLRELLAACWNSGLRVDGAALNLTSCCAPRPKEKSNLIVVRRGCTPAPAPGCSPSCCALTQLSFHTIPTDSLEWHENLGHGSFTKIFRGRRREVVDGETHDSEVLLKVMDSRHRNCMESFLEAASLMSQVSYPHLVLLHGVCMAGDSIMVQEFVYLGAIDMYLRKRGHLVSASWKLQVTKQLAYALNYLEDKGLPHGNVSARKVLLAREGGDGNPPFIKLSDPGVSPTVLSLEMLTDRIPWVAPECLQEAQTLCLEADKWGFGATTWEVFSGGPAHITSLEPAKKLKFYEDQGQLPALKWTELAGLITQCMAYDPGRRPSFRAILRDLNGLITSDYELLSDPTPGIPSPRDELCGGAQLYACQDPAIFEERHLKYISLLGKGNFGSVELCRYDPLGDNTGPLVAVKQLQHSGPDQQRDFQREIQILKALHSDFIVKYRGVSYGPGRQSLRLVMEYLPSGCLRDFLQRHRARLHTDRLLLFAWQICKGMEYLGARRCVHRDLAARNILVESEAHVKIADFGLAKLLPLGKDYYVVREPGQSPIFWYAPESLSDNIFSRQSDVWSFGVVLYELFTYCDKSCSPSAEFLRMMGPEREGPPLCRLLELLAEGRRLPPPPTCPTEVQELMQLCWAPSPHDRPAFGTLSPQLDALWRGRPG

[11] = biological target: Tyrosine-protein kinase JAK3 (Mus musculus, UniProt Q62137); experiment: as §3; assay type: cell-based, BaF3
Sequence of Tyrosine-protein kinase JAK3 (Mus musculus, UniProt Q62137) (Q62137 whole entry): as above

[12] = Cytotoxicity against mouse BA/F3 cells expressing TEL-Jak1 after 72 hrs by MTS assay; assay type: functional; conditions: BaF3, 72 h
Method in brief: (§4)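 BaF3 cells transfected with the kinase domain of Jak1, Jak3 or Tyk2 (TEL fusions). Growth inhibition measured as the counter-screen for cellular selectivity.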

[13] = Cytotoxicity against mouse BA/F3 cells expressing TEL-Jak3 after 72 hrs by MTS assay; assay type: functional; conditions: BaF3, 72 h; method in brief: as §4
[14] = biological target: Serine/threonine-protein kinase SIK1 (Homo sapiens, UniProt P57059); experiment: Inhibition of human SIK
Sequence of Serine/threonine-protein kinase SIK1 (P57059 whole entry): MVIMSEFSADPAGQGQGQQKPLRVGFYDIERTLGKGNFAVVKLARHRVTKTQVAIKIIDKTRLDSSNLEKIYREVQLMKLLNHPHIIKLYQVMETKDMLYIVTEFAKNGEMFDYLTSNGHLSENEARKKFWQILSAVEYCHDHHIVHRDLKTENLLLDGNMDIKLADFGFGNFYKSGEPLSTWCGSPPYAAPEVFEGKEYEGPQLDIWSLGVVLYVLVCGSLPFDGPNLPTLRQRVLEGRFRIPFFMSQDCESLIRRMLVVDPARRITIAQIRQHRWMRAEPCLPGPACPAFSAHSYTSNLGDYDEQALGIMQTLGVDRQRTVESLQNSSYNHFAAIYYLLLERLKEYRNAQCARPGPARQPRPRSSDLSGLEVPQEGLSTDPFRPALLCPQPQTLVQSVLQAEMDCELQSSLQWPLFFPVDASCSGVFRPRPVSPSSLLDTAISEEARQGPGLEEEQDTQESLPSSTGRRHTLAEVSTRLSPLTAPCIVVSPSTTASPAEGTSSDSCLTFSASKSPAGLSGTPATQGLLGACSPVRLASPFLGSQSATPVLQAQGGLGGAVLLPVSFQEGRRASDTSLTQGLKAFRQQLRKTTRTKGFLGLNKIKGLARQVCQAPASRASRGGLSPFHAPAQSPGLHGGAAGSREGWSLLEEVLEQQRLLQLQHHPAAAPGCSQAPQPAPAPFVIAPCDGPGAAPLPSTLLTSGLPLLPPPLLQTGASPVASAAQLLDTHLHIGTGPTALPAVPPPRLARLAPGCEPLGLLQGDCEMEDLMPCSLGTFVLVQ
Method in brief: (§5)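 Panel of 82 kinases. Radiometric filter-binding assay with ATP at or near Km. Compound tested at 0.01, 0.10 and 1.0 μM. Values expressed as minimum possible fold selectivity against Jak2.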

Aurora kinase A = Aurora kinase A (Homo sapiens, UniProt O14965); experiment: Inhibition of human aurora A kinase; method in brief: as §5
Sequence of Aurora kinase A (O14965 whole entry): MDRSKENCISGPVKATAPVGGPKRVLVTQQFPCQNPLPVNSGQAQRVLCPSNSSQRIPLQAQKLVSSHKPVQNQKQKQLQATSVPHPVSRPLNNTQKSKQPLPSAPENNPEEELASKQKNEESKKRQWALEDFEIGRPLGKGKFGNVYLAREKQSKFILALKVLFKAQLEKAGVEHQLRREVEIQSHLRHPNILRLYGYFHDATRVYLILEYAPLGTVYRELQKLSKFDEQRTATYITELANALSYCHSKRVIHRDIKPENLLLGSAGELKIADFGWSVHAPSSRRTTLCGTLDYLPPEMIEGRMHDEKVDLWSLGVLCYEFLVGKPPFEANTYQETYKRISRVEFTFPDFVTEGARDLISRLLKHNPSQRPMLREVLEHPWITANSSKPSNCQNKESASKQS

[15] = biological target: High affinity nerve growth factor receptor (Homo sapiens, UniProt P04629); experiment: Inhibition of human TrkA; method in brief: as §5
Sequence of High affinity nerve growth factor receptor (P04629 whole entry): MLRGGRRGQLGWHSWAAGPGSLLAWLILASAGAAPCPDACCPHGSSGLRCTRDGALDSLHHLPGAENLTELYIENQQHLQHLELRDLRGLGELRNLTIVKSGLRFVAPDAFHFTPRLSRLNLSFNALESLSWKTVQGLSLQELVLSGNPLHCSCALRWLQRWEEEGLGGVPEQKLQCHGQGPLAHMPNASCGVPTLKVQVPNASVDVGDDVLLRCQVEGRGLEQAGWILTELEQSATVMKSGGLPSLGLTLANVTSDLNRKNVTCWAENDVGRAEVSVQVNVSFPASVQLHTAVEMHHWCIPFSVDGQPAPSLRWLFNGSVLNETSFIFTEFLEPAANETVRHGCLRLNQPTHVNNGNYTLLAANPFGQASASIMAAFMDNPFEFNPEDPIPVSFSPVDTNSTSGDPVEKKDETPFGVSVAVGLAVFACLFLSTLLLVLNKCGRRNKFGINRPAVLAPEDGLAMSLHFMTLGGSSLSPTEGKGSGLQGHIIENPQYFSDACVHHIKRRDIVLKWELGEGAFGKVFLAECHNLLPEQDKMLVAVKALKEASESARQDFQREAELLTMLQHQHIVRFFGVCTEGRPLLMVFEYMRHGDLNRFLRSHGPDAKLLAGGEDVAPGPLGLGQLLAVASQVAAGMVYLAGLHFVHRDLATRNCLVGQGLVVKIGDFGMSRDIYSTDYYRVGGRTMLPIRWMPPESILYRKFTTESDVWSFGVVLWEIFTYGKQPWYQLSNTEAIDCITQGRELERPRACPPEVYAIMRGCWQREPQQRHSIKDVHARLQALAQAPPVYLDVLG

[16] = biological target: T1, Tyrosine-protein kinase JAK3 (Homo sapiens, UniProt P52333); experiment: Inhibition of human JAK3; method in brief: as §5
T1 sequence (P52333 whole entry): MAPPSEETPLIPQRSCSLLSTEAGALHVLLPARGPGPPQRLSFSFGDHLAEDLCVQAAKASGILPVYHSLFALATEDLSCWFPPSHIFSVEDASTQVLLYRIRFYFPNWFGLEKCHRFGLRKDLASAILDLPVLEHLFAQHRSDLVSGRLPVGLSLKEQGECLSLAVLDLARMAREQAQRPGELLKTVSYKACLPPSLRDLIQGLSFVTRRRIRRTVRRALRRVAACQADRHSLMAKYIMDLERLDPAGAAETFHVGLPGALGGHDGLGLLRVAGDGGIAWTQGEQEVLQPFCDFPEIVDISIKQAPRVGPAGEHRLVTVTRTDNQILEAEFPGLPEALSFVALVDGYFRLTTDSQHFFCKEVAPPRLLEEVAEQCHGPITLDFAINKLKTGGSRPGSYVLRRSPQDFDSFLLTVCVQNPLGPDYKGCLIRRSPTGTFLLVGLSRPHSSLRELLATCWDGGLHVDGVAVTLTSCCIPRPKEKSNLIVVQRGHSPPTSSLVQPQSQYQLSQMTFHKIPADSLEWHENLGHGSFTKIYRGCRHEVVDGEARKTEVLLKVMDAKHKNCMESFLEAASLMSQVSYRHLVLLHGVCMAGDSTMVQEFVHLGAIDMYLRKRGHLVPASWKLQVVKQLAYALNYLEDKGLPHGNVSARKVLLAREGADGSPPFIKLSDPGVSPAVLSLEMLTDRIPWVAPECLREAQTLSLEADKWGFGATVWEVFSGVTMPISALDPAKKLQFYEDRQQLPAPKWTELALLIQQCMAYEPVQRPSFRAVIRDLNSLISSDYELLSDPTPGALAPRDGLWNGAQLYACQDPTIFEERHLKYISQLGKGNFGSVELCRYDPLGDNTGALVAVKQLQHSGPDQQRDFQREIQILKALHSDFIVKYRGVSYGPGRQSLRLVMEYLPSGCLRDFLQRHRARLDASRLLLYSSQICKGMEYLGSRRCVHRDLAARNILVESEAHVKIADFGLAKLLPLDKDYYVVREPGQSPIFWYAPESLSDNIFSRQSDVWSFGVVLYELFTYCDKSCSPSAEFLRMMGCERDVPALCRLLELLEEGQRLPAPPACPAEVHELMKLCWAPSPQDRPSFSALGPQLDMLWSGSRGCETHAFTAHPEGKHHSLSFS

[17] = biological target: Tyrosine-protein kinase Fgr (Homo sapiens, UniProt P09769); experiment: Inhibition of human Fgr; method in brief: as §5
Sequence of Tyrosine-protein kinase Fgr (P09769 whole entry): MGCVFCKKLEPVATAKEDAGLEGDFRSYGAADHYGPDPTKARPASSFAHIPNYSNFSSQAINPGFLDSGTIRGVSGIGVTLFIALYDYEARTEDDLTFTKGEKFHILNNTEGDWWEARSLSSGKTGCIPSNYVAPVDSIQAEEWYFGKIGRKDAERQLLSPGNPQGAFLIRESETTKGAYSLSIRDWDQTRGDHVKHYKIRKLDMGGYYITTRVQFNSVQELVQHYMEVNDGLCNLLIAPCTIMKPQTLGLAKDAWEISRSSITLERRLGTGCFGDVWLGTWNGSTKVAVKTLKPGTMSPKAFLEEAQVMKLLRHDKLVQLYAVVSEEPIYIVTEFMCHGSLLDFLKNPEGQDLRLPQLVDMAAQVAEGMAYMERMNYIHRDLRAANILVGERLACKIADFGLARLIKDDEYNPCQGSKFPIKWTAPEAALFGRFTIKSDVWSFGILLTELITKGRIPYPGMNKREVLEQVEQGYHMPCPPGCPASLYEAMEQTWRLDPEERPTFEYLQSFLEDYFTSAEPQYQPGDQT

Canis familiaris = experiment: Oral bioavailability in beagle dog at 10 mg/kg; assay type: ADME, organism-based, Canis lupus familiaris; conditions: in vivo
Method in brief: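 Male beagle dogs. Oral dose 10 mg/kg in 0.1% HPMC, pH 2. IV dose 2.5 mg/kg in 20% TEG/D5W. […] Clearance, Vdss, half-life and oral bioavailability (F%) derived from the plasma profiles.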

[18] = Volume of distribution at steady state in Wistar rat at 10 mg/kg, po and 3 mg/kg, iv; assay type: ADME, organism-based; conditions: in vivo, read-out: Vdss
Method in brief: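 Rat pharmacokinetics. Oral dose 10 mg/kg in 0.1% HPMC. IV dose 3 mg/kg in 40% DMA/40% PEG/20% saline. Clearance, half-life, Vdss and oral bioavailability derived from the plasma profiles.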

C[C@H](Nc1nc(Nc2cn(C)cn2)c2cc[nH]c2n1)c1ncc(F)cn1
inhibition in vivo at 3 mg/kg [1]: 50%
inhibition (Mus musculus [2]): Dose-dependent effect
inhibition (Mus musculus [3]): tde
inhibition in vivo at 3 mg/kg (Mus musculus [4]): 30%
inhibition in vivo at 3 mg/kg (Mus musculus [5]): 80%
inhibition (Mus musculus [6]): Active
GI50 [7]: 0.014 µM
inhibition [8]: Dose-dependent effect
IC50 [9]: 0.24 µM
inhibition [10]: Dose-dependent effect
IC50 [11]: 2 µM
GI50 [12]: 0.22 µM
GI50 [13]: 1.8 µM
IC50 [14]: 0.19 µM
IC50 (Aurora kinase A): 0.058 µM
IC50 [15]: 0.035 µM
IC50 [16]: 0.035 µM
IC50 [17]: 0.033 µM
F (Canis familiaris): 64%
Vd [18]: 2.2 L/kg
